Assay results: ChEMBL document CHEMBL4043061, “Potent, Selective, Allosteric Inhibition of Human Plasmin by Sulfated Non-Saccharide Glycosaminoglycan Mimetics” (J Med Chem, 2017)
pIC50, pKd: −log10 of the molar value.

Experiments:
Plasminogen [1] = biological target: T1, Plasminogen (Homo sapiens, UniProt P00747); assay: Allosteric inhibition of full length human plasmin by using chromogenic substrate spectrozyme PL preincubated for 5 mins followed by substrate addition by spectrophotometric method
How it was run: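 Inhibitor added from 0–20 mM aqueous stocks, or vehicle. After 5 min, Spectrozyme PL added (1 mM stock). Residual activity taken from initial rate of A405 rise. Logistic fit gives IC50, efficacy and Hill slope.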

Plasminogen [2] = biological target: T1, Plasminogen; assay: Binding affinity to human plasmin assessed as loss of intrinsic tryptophan fluorescence at 250 uM by spectrofluorometric method
Coagulation factor X = Coagulation factor X (Homo sapiens, UniProt P00742); assay: Inhibition of human F10a by using chromogenic substrate spectrozyme F10a preincubated for 5 mins followed by substrate addition by spectrophotometric method
How it was run: (§1)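 Tris-HCl pH 7.4 buffer (100 mM NaCl, 2.5 mM CaCl2, 0.1% PEG8000, 0.02% Tween80) at 37 °C; factor IXa buffer also held 33% ethylene glycol. Final enzyme: factor Xa 1.09 nM, XIa 0.75 nM, XIIa 10 nM, IXa 250 nM, trypsin 0.145 µg/mL, chymotrypsin […]. Inhibitor from 0–20 mM stock, 5 min preincubation, then substrate. Initial A405 rate, sigmoidal dose–response fit.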

Coagulation factor XI = Coagulation factor XI (Homo sapiens, UniProt P03951); assay: Inhibition of human F11a by using chromogenic substrate S-2366 preincubated for 5 mins followed by substrate addition by spectrophotometric method; how it was run: as §1
Prothrombin = Prothrombin (Homo sapiens, UniProt P00734); assay: Inhibition of human thrombin by using chromogenic substrate spectrozyme TH preincubated for 5 mins followed by substrate addition by spectrophotometric method
How it was run: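 Thrombin at 6 nM final, 25 °C, in 20 mM Tris-HCl pH 7.4 with 100 mM NaCl, 2.5 mM CaCl2, 0.1% PEG8000, 0.02% Tween80. Inhibitor (0–20 mM stock) or vehicle preincubated 5 min with enzyme. Spectrozyme TH added (1.0 mM stock). Residual activity read as initial rate of A405 increase and fitted to a sigmoidal dose–response curve.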

[3] = Inhibition of human trypsin using chromogenic substrate SS-2222 preincubated for 5 mins followed by substrate addition by spectrophotometric method; how it was run: as §1
Coagulation factor XII = biological target: T2, Coagulation factor XII (Homo sapiens, UniProt P00748); assay: Inhibition of human F12a by using chromogenic substrate spectrozyme F12a preincubated for 5 mins followed by substrate addition by spectrophotometric method
T2 sequence (P00748 whole entry): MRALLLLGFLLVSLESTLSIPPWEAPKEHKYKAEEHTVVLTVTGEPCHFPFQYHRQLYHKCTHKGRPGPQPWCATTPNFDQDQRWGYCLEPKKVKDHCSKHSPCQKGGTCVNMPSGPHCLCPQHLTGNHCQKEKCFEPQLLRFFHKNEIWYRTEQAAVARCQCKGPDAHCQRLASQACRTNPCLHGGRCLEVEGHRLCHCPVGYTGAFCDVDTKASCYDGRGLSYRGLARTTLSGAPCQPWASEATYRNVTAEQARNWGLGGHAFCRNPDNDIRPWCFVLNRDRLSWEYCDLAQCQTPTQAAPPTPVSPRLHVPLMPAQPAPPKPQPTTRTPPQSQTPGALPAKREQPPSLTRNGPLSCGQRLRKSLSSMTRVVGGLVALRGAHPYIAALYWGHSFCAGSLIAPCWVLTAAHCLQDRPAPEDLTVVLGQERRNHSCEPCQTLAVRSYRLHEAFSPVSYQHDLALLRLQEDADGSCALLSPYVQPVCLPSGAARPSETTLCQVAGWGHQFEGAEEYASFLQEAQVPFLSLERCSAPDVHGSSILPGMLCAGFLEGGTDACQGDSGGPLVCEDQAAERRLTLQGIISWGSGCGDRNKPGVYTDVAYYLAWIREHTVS

[4] = Inhibition of human chymotrypsin using chromogenic substrate spectrozyme Cty preincubated for 5 mins followed by substrate addition by spectrophotometric method; how it was run: as §1
Coagulation factor IX = Coagulation factor IX (Homo sapiens, UniProt P00740); assay: Inhibition of human F9a by using chromogenic substrate spectrozyme F9a preincubated for 5 mins followed by substrate addition by spectrophotometric method
Plasminogen [5] = biological target: T1, Plasminogen; assay: Binding affinity to human dansyl-EGR-chloromethylketone-plasmin complex assessed as loss of intrinsic tryptophan fluorescence by spectrofluorometric method

T1 sequence (P00747 97-580 limits assumed): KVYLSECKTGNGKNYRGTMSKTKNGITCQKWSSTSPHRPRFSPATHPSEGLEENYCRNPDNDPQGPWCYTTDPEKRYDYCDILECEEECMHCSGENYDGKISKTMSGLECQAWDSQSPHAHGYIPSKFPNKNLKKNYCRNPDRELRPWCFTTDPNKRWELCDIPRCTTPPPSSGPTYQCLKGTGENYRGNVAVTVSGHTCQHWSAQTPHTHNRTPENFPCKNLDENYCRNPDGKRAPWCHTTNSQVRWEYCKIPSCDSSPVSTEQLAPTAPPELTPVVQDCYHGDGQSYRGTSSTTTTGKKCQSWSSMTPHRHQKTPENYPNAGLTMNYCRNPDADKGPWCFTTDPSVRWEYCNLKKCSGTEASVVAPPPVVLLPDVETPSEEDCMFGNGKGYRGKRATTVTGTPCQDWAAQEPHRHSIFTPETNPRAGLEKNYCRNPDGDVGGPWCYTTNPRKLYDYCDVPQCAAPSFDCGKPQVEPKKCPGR
T1 sequence (P00747 581-810 limits assumed): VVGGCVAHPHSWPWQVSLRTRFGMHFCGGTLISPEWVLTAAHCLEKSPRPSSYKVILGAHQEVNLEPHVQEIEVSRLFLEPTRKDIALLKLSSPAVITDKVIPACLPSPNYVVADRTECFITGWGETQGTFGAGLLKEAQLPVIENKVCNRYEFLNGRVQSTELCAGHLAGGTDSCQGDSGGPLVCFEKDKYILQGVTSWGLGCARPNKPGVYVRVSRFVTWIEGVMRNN
Coagulation factor XI, sequence (P03951 19-387 limits assumed): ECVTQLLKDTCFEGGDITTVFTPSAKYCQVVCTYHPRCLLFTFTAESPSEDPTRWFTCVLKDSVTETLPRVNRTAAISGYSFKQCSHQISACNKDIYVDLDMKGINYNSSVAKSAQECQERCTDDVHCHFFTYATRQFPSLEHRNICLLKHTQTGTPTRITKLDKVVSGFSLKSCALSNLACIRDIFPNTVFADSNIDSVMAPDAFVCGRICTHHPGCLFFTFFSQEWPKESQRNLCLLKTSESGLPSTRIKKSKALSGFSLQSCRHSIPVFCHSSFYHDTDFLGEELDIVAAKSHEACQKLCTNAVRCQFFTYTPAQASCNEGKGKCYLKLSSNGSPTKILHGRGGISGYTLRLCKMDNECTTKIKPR
Coagulation factor XI, sequence (P03951 388-625 limits assumed): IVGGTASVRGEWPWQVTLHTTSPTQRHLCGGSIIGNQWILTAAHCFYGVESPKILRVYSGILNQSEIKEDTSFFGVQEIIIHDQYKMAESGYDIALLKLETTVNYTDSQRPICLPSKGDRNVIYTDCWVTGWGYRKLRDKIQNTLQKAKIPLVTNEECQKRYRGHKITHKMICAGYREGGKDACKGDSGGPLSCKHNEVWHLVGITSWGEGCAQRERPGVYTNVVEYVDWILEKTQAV
Coagulation factor X, sequence (P00742 41-179 limits assumed): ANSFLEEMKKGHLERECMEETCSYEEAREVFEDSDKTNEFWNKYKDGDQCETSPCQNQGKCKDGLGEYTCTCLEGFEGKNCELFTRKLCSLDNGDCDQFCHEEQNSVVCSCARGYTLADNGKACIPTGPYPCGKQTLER
Coagulation factor X, sequence (P00742 235-488 limits assumed): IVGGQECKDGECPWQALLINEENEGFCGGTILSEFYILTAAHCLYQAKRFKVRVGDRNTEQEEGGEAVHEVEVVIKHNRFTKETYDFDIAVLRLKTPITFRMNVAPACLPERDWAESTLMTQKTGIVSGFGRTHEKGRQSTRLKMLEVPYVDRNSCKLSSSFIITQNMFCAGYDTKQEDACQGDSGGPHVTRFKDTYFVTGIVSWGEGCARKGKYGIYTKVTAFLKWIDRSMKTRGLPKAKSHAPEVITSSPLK
Coagulation factor IX, sequence (P00740 47-191 limits assumed): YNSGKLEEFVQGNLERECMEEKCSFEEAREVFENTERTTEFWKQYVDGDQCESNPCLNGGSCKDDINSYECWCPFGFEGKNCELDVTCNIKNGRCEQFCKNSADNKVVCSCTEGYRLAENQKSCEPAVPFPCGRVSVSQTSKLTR
Coagulation factor IX, sequence (P00740 227-461 limits assumed): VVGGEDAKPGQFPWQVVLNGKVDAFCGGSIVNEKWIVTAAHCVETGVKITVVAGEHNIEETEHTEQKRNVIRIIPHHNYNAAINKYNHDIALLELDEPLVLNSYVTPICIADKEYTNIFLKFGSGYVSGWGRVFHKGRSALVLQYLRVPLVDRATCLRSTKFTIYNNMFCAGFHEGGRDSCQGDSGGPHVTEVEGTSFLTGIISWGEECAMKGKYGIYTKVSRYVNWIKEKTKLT

Row | SMILES | pIC50 (Plasminogen [1]) | also measured
1 | O=c1cc(-c2ccc(OS(=O)(=O)O)cc2)oc2cc(OS(=O)(=O)O)cc(OCCCCOc3cc(OS(=O)(=O)O)cc4oc(-c5ccc(OS(=O)(=O)O)cc5)cc(=O)c34)c12 | 3.55 | 
2 | O=c1cc(-c2ccc(OS(=O)(=O)O)cc2)oc2cc(OS(=O)(=O)O)cc(OC/C=C/COc3cc(OS(=O)(=O)O)cc4oc(-c5ccc(OS(=O)(=O)O)cc5)cc(=O)c34)c12 | 3.92 | pKd (Plasminogen [2]): 5.44
3 | O=c1c(O)c(-c2ccc(O)c(O)c2)oc2cc(O)cc(OCc3ccc(COc4cc(O)cc5oc(-c6ccc(O)c(O)c6)c(O)c(=O)c45)cc3)c12 | 3.94 | pIC50 (Coagulation factor X): 3.67; pIC50 (Coagulation factor XI): 3.68; pIC50 (Prothrombin): 3.57
4 | O=c1cc(-c2ccc(OS(=O)(=O)O)cc2)oc2cc(OS(=O)(=O)O)cc(OCc3ccc(-c4ccc(COc5cc(OS(=O)(=O)O)cc6oc(-c7ccc(OS(=O)(=O)O)cc7)cc(=O)c56)cc4)cc3)c12 | 4.33 | 
5 | O=c1c(OS(=O)(=O)O)c(-c2ccc(OS(=O)(=O)O)c(OS(=O)(=O)O)c2)oc2cc(OS(=O)(=O)O)cc(OCc3cccc(COc4cc(OS(=O)(=O)O)cc5oc(-c6ccc(OS(=O)(=O)O)c(OS(=O)(=O)O)c6)c(OS(=O)(=O)O)c(=O)c45)n3)c12 | 3.64 | 
6 | O=c1c(OS(=O)(=O)O)c(-c2ccc(OS(=O)(=O)O)c(OS(=O)(=O)O)c2)oc2cc(OS(=O)(=O)O)cc(OCc3cccc(COc4cc(OS(=O)(=O)O)cc5oc(-c6ccc(OS(=O)(=O)O)c(OS(=O)(=O)O)c6)c(OS(=O)(=O)O)c(=O)c45)c3)c12 | 4.14 | 
7 | O=c1cc(-c2ccc(OS(=O)(=O)O)cc2)oc2cc(OS(=O)(=O)O)cc(OCc3cccc(COc4cc(OS(=O)(=O)O)cc5oc(-c6ccc(OS(=O)(=O)O)cc6)cc(=O)c45)c3)c12 | 4.47 | 
8 | O=c1c(OS(=O)(=O)O)c(-c2ccc(OS(=O)(=O)O)c(OS(=O)(=O)O)c2)oc2cc(OS(=O)(=O)O)cc(OCc3ccc(COc4cc(OS(=O)(=O)O)cc5oc(-c6ccc(OS(=O)(=O)O)c(OS(=O)(=O)O)c6)c(OS(=O)(=O)O)c(=O)c45)cc3)c12 |  | pIC50 [3]: < 3.36; pIC50 (Coagulation factor XII): < 3.00; pIC50 [4]: 3.71; pIC50 (Coagulation factor X): 3.30; pIC50 (Coagulation factor IX): < 2.70; pIC50 (Coagulation factor XI): 3.74; pIC50 (Prothrombin): 3.81
9 | O=c1cc(-c2ccc(OS(=O)(=O)O)cc2)oc2cc(OS(=O)(=O)O)cc(OCCOc3cc(OS(=O)(=O)O)cc4oc(-c5ccc(OS(=O)(=O)O)cc5)cc(=O)c34)c12 | 4.15 | 
10 | O=c1cc(-c2ccc(OS(=O)(=O)O)cc2)oc2cc(OS(=O)(=O)O)cc(OCc3ccc(COc4cc(OS(=O)(=O)O)cc5oc(-c6ccc(OS(=O)(=O)O)c(OS(=O)(=O)O)c6)c(OS(=O)(=O)O)c(=O)c45)cc3)c12 | 4.85 | 
11 | O=c1cc(-c2ccc(OS(=O)(=O)O)cc2)oc2cc(OS(=O)(=O)O)cc(OCCCOc3cc(OS(=O)(=O)O)cc4oc(-c5ccc(OS(=O)(=O)O)cc5)cc(=O)c34)c12 | < 3.00 | 
12 | O=c1cc(-c2ccc(OS(=O)(=O)O)cc2)oc2cc(OS(=O)(=O)O)cc(OCc3ccc(COc4cc(OS(=O)(=O)O)cc5oc(-c6ccc(OS(=O)(=O)O)cc6)cc(=O)c45)cc3)c12 | 4.47 | 
13 | Cc1cc(COc2cc(OS(=O)(=O)O)cc3oc(-c4ccc(OS(=O)(=O)O)cc4)cc(=O)c23)c(C)cc1COc1cc(OS(=O)(=O)O)cc2oc(-c3ccc(OS(=O)(=O)O)cc3)cc(=O)c12 | 4.70 | pKd (Plasminogen [2]): 5.72; pKd (Plasminogen [5]): 5.27
14 | O=c1c(OS(=O)(=O)O)c(-c2ccc(OS(=O)(=O)O)c(OS(=O)(=O)O)c2)oc2cc(OS(=O)(=O)O)cc(OCc3ccc(-c4ccc(COc5cc(OS(=O)(=O)O)cc6oc(-c7ccc(OS(=O)(=O)O)c(OS(=O)(=O)O)c7)c(OS(=O)(=O)O)c(=O)c56)cc4)cc3)c12 | 4.43 | 
15 | Cc1cc(COc2cc(OS(=O)(=O)O)cc3oc(-c4ccc(OS(=O)(=O)O)c(OS(=O)(=O)O)c4)c(OS(=O)(=O)O)c(=O)c23)c(C)cc1COc1cc(OS(=O)(=O)O)cc2oc(-c3ccc(OS(=O)(=O)O)c(OS(=O)(=O)O)c3)c(OS(=O)(=O)O)c(=O)c12 | 5.19 | pKd (Plasminogen [2]): 6.00
16 | O=c1cc(-c2ccc(OS(=O)(=O)O)cc2)oc2cc(OS(=O)(=O)O)cc(OCc3cccc(COc4cc(OS(=O)(=O)O)cc5oc(-c6ccc(OS(=O)(=O)O)cc6)cc(=O)c45)n3)c12 | 4.38 | 
